dFosB act: mouse delta FosB homodimer activation. 340,000 compounds, 0.99% hits. activation, % at 25 µM. P13346. AID 493131. purified delta FosB, TAMRA-CDK5 oligo fluorescence polarization; percent of positive-control signal above neutral wells;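 active means mean activation above about 17%, with every replicate also reaching it, limit read from the data, passing the limit was not always enough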
miR122 inh: blocks miR-122 activity in Huh7 sensor cells. 340,000 compounds, 0.3% hits. activation (reporter increase), % at 12.5 µM. Huh7 miR-122 Renilla luciferase sensor, 48 h; neutral wells = 0, positive control = 100;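 active means mean replicate activation score at least 90 and every replicate individually at or above 90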;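 further: higher luciferase means less miR-122 activity so hits act as miR-122 inhibitors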
Rtt109 HAT inh: blocks Candida albicans Rtt109/Vps75 acetyltransferase activity; Q5AAJ8; purified Rtt109/Vps75, ThioGlo CoA-SH fluorescence, 4 h; inhibition, % at 34.9 µM; 330,000 compounds, 0.16% hits; AID 540336;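 active means inhibition of at least 50% in every replicate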
Target sequence (Q5AAJ8 whole entry, looked up): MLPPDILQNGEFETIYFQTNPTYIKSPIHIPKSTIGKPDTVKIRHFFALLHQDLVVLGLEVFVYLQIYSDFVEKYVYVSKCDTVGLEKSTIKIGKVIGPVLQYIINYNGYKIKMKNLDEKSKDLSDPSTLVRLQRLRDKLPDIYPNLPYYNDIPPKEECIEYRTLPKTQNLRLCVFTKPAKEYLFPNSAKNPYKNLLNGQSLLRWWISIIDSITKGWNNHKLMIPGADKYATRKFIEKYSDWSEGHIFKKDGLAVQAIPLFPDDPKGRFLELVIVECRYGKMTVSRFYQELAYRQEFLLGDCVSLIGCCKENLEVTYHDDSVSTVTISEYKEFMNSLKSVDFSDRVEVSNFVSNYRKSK
INS-1E GSIS act: primary screen for activators of insulin secretion dependent on glucose, INS-1E cells, GLuc reporter luminescence | INS-1E GLuc reporter insulin secretion, 2-3 h | activation, % at 16.6 µM | 370,000 compounds, 0.61% hits;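 active means lowest replicate activation of at least 40%, so every replicate reaches that level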;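 further: 0% = median of neutral control wells and 100% = median of IBMX positive control wells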
Cneo AK release: causes C. neoformans cell lysis; lysis activity, % at 15 µM; 360,000 compounds, 0.2% hits; adenylate kinase release luminescence, 4 h; normalised: neutral wells 0, clomiphene wells 100;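 active means mean lysis activity across replicates of at least 80%, whatever share of replicates individually reach that level; inactive means mean lysis activity below 80%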
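Test system: log-phase Cryptococcus neoformans yeast cells. Input: 5 × 10^6 yeast cells/mL. Medium: fresh YPD growth medium. Doses: single dose. Incubation: static 4 h at 37 °C with compound, 1 h detection. Measured by: luminescent adenylate kinase detection reagent. Read-out: signal increase indicating cell lysis. Benchmarks: Clomiphene.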
HIV Env fusion: HIV envelope-mediated fusion inhibition. HeLa-JRFL Env/CEM21 cell fusion, luciferase. inhibition, % at 12.3 µM. 360,000 compounds, 1.1% hits;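 active means mean replicate inhibition score of at least 50 and every replicate individually at or above 50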;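 further: 0% = plate neutral controls and 100% = maraviroc near 300 nM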
* marks the source's active call; other numbers are inactive results; [ ] = remark or other dose. The list is not random: actives were taken first. Their share in the collection is about 2.4%.

Screening CC(=O)[C@@H]1[C@@H](C(=O)c2ccccc2)[C@]2(C(=O)Nc3ccccc32)[C@H]2C=Cc3cc(F)ccc3N12 returned dFosB act -7.9, Rtt109 HAT inh -4.3, INS-1E GSIS act -2.9 and HIV Env fusion 15.0.
CO[C@H]1CN(C)C(=O)c2cc(NC(C)=O)ccc2OC[C@@H](C)N(Cc2cc(F)ccc2F)C[C@H]1C was read as miR122 inh -8.5[16.7 µM], INS-1E GSIS act -13.2, Cneo AK release -0.8 and HIV Env fusion -16.7[16.7 µM].
C[C@@H]1CN([C@@H](C)CO)C(=O)c2cccc(NS(=O)(=O)c3ccc(F)cc3)c2O[C@@H]1CN(C)Cc1ccc(C(F)(F)F)cc1 was read as miR122 inh -1.4[16.7 µM], INS-1E GSIS act -11.1, Cneo AK release 11.7 and HIV Env fusion 57.8*[16.7 µM].
`CC(C)N1C(=O)N(c2cccc(Cl)c2)C(C)(O)CC1(C)C` (stereo not given) gave dFosB act -6.3, miR122 inh -0.9, Rtt109 HAT inh 9.1, INS-1E GSIS act 63.6*, Cneo AK release -5.2 and HIV Env fusion 7.3.
Screening O=C(COC(=O)CNC(=O)c1sc2ccccc2c1Cl)Nc1cc(Cl)cc(Cl)c1 returned dFosB act 167.0*, INS-1E GSIS act -9.5 and HIV Env fusion 13.1.
CCNC(=O)C[C@H]1C=C[C@@H](NS(=O)(=O)c2ccc(C)cc2)[C@H](CO)O1 was read as INS-1E GSIS act -0.2, Cneo AK release -0.6 and HIV Env fusion 4.3[16.7 µM].
For O=C1OCCC1Sc1nnc(-c2ccccc2)o1 (stereo not given) the results were dFosB act 0.8, miR122 inh -3.7, Rtt109 HAT inh -0.2 and Cneo AK release -0.1.
Screening CCOc1c(Br)cc(Br)cc1/C=C1\SC(N)=NC1=O returned dFosB act 25.0*, Rtt109 HAT inh 4.2, INS-1E GSIS act 3.4, Cneo AK release -1.6 and HIV Env fusion 5.1.
`O=C(C1CC1)N1C[C@@H]2[C@H](c3ccccc31)[C@H](CO)N2C(=O)c1ccccc1` gave miR122 inh 14.3[16.7 µM], INS-1E GSIS act 1.4 and Cneo AK release -0.9.
Screening O=S(=O)(c1cccc2cccnc12)N1CCN(Cc2ccc(OCCO)cc2)CC1 returned Cneo AK release 6.6 and HIV Env fusion 19.6[16.7 µM].
Screening NC(=S)N=Nc1c(O)n(C2OC(=O)c3ccccc32)c2ccccc12 (stereo not given) returned dFosB act 26.2*, miR122 inh 17.7, Rtt109 HAT inh 1.0 and Cneo AK release -0.5.
For COc1ccc(NC(=O)Cn2cnc3c(cnn3-c3ccc(C)c(C)c3)c2=O)c(OC)c1 the results were dFosB act 1.9, Rtt109 HAT inh -16.2, INS-1E GSIS act 97.2* and Cneo AK release 1.7.
`COCCNC(=O)Cn1c(=O)n(Cc2ccco2)c(=O)c2ccccc21` gave dFosB act -1.5, miR122 inh -8.0, Rtt109 HAT inh 9.3, Cneo AK release -0.8 and HIV Env fusion -14.4.
C[C@H](CO)N1C[C@H](C)[C@H](CN(C)S(=O)(=O)c2cccs2)Oc2ccc(NC(=O)Nc3ccc4c(c3)OCO4)cc2CC1=O was read as dFosB act -5.0, miR122 inh -6.9, Rtt109 HAT inh -0.3, INS-1E GSIS act -42.6, Cneo AK release 2.3 and HIV Env fusion 98.9*.
Screening COc1ccc(CCC(C)NCc2cc(OC)cc(OC)c2)cc1 (stereo not given) returned dFosB act -17.7, miR122 inh -1.9, Rtt109 HAT inh -1.3, INS-1E GSIS act -6.2, Cneo AK release 2.3 and HIV Env fusion 71.1*.
Screening O=C(COc1ccccc1[N+](=O)[O-])Nc1ccc2oc(=O)ccc2c1 returned dFosB act -3.5, Rtt109 HAT inh -8.2, INS-1E GSIS act 8.3, Cneo AK release 1.1 and HIV Env fusion -8.4.
`C[C@H]1CN([C@@H](C)CO)C(=O)c2cc(NS(=O)(=O)c3ccccc3)ccc2O[C@@H]1CN(C)S(=O)(=O)c1ccc(F)cc1` gave miR122 inh -1.2[16.7 µM], INS-1E GSIS act -9.9 and HIV Env fusion 2.1[16.7 µM].
For COc1cccc(NS(=O)(=O)c2ccc3c(c2)N(C(C)=O)CCO3)c1 the results were dFosB act -3.4, miR122 inh 195.1*, Rtt109 HAT inh 16.0, INS-1E GSIS act 3.7, Cneo AK release -0.8 and HIV Env fusion -1.8.
For O=C(Nc1ccc(Br)cn1)c1cccc(S(=O)(=O)N2CCCC2)c1 the results were dFosB act -6.5, miR122 inh -0.4, Rtt109 HAT inh -4.5, Cneo AK release -2.8 and HIV Env fusion 56.5*.
COc1ccc(S(=O)(=O)Nc2ccc3c(c2)C(=O)N([C@H](C)CO)C[C@@H](C)[C@@H](CN(C)C(=O)Cc2ccccc2)OCCCC[C@H](C)O3)cc1 was read as miR122 inh 22.1[16.7 µM], INS-1E GSIS act -16.3, Cneo AK release -2.1 and HIV Env fusion -4.4[16.7 µM].
For CCC(CC)NC(=O)c1ccccc1Oc1ccccc1 the results were dFosB act 4.1, miR122 inh 1.5, Rtt109 HAT inh -2.1, INS-1E GSIS act 53.2* and Cneo AK release 1.8.
For CC(Nc1ccnc2cc(Cl)ccc12)c1ccc(S(N)(=O)=O)cc1 (stereo not given) the results were dFosB act -7.9, miR122 inh -0.4, Rtt109 HAT inh 4.4, INS-1E GSIS act 8.5, Cneo AK release -0.6 and HIV Env fusion -3.6.
`CC(=O)N1CCSc2ccc(S(=O)(=O)NCCc3ccc(Cl)cc3)cc21` gave dFosB act -14.6, miR122 inh 93.9*, Rtt109 HAT inh -2.7, INS-1E GSIS act 1.2, Cneo AK release -8.3 and HIV Env fusion 13.6.
CCOC(=O)C1=C(c2ccccc2)c2ccccc2N(S(=O)(=O)C(F)(F)F)C1C(=O)OCC (stereo not given) was read as dFosB act -8.0, miR122 inh -8.0, Rtt109 HAT inh -0.9, INS-1E GSIS act -15.9, Cneo AK release -0.6 and HIV Env fusion 60.1*.
Screening Cc1ccc(/C=N/Nc2cc(C)nc(N3CCOCC3)n2)cc1 returned dFosB act -2.5, Rtt109 HAT inh -1.6, INS-1E GSIS act 5.8 and HIV Env fusion -10.3.
For COc1ccccc1NC(=O)N(C)C[C@H]1Oc2ncc(Br)cc2C(=O)N([C@@H](C)CO)C[C@H]1C the results were miR122 inh -8.0[16.7 µM], INS-1E GSIS act -2.4, Cneo AK release 0.0 and HIV Env fusion -5.1[16.7 µM].
For COc1ccc(NC(=O)Cn2c(=O)oc3cc(S(=O)(=O)N4CCCC4)ccc32)cc1 the results were dFosB act 2.3, miR122 inh 0.3, Rtt109 HAT inh 7.8, INS-1E GSIS act -10.6, Cneo AK release 1.3 and HIV Env fusion -1.9.

Screening data (PubChem)
